Data published in article PMC3819908 (Journal of molecular biology, 2011).
Counter-ions that a name gives are not always drawn. One block for each compound: values may come before it.

What was measured:
[1] = Thermostability assay of detergent-solubilised receptors expressed in E. coli; format: physicochemical, turkey; details: for increase in thermostability (apparent Tm) relative to β1AR-m23: solubilised in NG
β1AR-JM3 [2] = target: T1, β1AR-JM3 (Meleagris gallopavo, UniProt P07700, A282L/C116L/D200E/D322K/F327A/F338M/I129V/M90V/R68S/Y227A/Y343L); assay: Competition binding, displacement of ^3H-DHA; parameters: species or system turkey; details: competition with ^3H-DHA
[3] = Thermostability assay of cysteine mutants expressed in HEK293T cells; format: physicochemical, turkey; details: Cys mutants, solubilised in NG
Summary of the method: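 Transiently transfected HEK293T cells were harvested after 48 h, held 1 h on ice in 75 mM Tris pH 8, 12.5 mM MgCl2, 2 mM EDTA, then detergent-solubilised at 4°C. Samples were diluted in 20 mM Tris pH 8, 0.4 M NaCl and heated 30 min at a range of temperatures without ligand. 3H-DHA (80 nM final) was added for 1 h at 4°C; gel-filtration separation gave apparent Tm.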

β1AR-JM3 [4] = target: T1, β1AR-JM3; assay: Saturation binding of ^3H-DHA to DDM-solubilised receptor; parameters: species or system turkey; details: read-out: KD for ^3H-DHA, E. coli membranes, solubilised in DDM, n = 4
Summary of the method: (§1)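 Receptor expressed in E. coli XL1 by auto-induction (37°C 6 h, then 25°C overnight). French-press membranes were solubilised for 1 h on ice in 20 mM Tris pH 8, 0.4 M NaCl, 1% detergent. Binding ran in 20 mM Tris pH 8, 0.4 M NaCl, 0.1% DDM with 1.25-160 nM 3H-DHA. KD came from nonlinear regression; 2-4 experiments in duplicate.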

β1AR-m23 = β1AR-m23 (Meleagris gallopavo, UniProt P07700, A282L/C116L/F327A/F338M/M90V/R68S/Y227A); assay: as above; parameters: species or system turkey; details: read-out: KD for ^3H-DHA, E. coli membranes, solubilised in DDM, n = 4
Summary of the method: as §1

[5] = in dodecylmaltoside (DDM); cited from earlier work

T1 sequence (P07700 34-424 R68S/M90V/C116L/I129V/D200E/Y227A/A282L/D322K/F327A/F338M/Y343L): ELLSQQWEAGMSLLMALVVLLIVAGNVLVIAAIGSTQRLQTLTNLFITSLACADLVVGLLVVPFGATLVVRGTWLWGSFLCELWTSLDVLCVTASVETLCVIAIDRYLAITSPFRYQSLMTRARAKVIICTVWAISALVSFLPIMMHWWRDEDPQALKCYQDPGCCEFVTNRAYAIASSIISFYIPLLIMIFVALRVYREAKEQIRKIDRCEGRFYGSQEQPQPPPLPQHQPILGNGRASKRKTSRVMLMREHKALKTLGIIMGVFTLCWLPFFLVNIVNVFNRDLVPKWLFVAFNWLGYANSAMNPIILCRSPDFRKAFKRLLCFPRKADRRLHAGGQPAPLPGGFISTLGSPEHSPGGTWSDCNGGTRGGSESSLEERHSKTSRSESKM
Sequence of β1AR-m23 (P07700 34-424 R68S/M90V/C116L/Y227A/A282L/F327A/F338M): as the sequence (P07700 34-424 R68S/M90V/C116L/I129V/D200E/Y227A/A282L/D322K/F327A/F338M/Y343L) above, with V96I, E167D, K289D, L310Y counted along it

Compound: wild-type receptor: residues 34-424 of the turkey β1AR
decrease in stability on addition of Zn^2+ ([1]; 1 mM ZnCl2): up to 7 °C

fold weaker binding to β1AR-JM3 compared to wild-type β1AR (β1AR-JM3 [2]): 4960 fold
Compound: NC[C@H](O)c1ccc(O)c(O)c1 [noradrenaline, L-(-)-norepinephrine bitartrate salt monohydrate]

Compound: V103C: single cysteine mutant of β1AR-m23
destabilisation (decrease in thermostability) relative to β1AR-m23 [3]: 7 °C

Compound: D322K: β1AR-m23 salt bridge mutant D322K
increase in thermostability (apparent Tm) relative to β1AR-m23 [1]: 5 °C

Compound: Y343L: most stabilising single mutation of β1AR-m23 from the leucine scan
increase in thermostability (apparent Tm) relative to β1AR-m23 [1]: 5 °C

Kd (β1AR-JM3 [4]): 10.6 ± 1.6 nM | Kd (β1AR-m23): 5.5 ± 1.1 nM
Compound: 1-[4,6-propyl-^3H]dihydroalprenolol [^3H-DHA]

Compound: β1AR-m23: residues 34-424 of turkey β1-adrenoceptor with R68S, M90V, Y227A, A282L, F327A, F338M and C116L
apparent Tm ([1]; 0.8% NG, identical conditions): 23.4 ± 0.8 °C | increase of the apparent Tm relative to wild type [5]: 21 °C

Compound: M44C: single cysteine mutant of β1AR-m23
destabilisation (decrease in thermostability) relative to β1AR-m23 [3]: 4 °C
